Assay results published in ChEMBL document CHEMBL3286218, “Structure-activity relationship studies of N-methylated and N-hydroxylated spider polyamine toxins as inhibitors of ionotropic glutamate receptors” (J Med Chem, 2014).

Assays:
Assay type in all cases: cell-based
[1] = biological target: Glutamate NMDA receptor; Grin1/Grin2a (Rattus norvegicus) (UniProt P35439+Q00959); experiment: Inhibition of rat recombinant GluN1/2A expressed in Xenopus oocytes assessed as inhibition of glutamate/glycine-evoked channel current at 100 nM at holding potential of -80 mV by two-electrode voltage clamp technique
In short: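 Single-concentration screen at 100 nM on oocytes expressing GluN1/2A (1:10 cRNA ratio), two-electrode clamp at −80 mV, rt, in frog Ringer's. Percent inhibition of current evoked by 100 μM L-glutamate plus 100 μM glycine, with compound bath-applied in Ringer's.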

[2] = biological target: Glutamate receptor 1 (Rattus norvegicus) (UniProt P19490); experiment: Inhibition of rat recombinant GluA1 expressed in Xenopus oocytes assessed as inhibition of glutamate-induced channel current at 100 nM at holding potential of -80 mV by two-electrode voltage clamp technique
Sequence of Glutamate receptor 1 (Rattus norvegicus) (P19490 whole entry, the tested form may be a part): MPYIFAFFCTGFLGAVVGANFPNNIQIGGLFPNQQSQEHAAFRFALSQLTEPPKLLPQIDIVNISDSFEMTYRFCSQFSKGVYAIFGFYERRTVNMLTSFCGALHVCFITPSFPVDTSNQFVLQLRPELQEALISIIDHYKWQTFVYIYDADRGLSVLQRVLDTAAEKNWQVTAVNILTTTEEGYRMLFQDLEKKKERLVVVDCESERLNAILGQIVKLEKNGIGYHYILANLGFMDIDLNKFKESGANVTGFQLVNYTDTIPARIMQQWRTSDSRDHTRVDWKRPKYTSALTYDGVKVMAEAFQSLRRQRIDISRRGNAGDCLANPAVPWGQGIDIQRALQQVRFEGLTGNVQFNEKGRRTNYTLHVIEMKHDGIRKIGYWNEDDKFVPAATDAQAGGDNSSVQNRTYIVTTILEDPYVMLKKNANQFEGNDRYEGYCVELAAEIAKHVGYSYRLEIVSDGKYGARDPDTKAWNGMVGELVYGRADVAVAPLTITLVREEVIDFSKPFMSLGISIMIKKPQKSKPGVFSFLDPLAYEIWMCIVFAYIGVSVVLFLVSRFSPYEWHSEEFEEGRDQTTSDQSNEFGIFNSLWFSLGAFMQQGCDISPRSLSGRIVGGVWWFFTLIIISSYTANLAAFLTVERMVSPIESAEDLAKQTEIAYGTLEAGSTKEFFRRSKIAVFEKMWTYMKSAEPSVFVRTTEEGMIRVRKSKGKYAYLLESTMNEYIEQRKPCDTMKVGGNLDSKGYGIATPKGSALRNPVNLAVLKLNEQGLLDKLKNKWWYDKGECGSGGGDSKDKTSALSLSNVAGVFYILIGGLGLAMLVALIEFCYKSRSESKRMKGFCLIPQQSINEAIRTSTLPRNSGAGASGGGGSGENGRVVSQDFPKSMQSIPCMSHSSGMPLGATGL
In short: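 Xenopus oocytes injected with GluA1_i cRNA (25 nL of 1 ng/nL), kept 2–4 days at 17 °C in Barth's medium with gentamicin. Two-electrode voltage clamp at room temperature in superfused frog Ringer's (Ba2+-containing, pH 7.6). Current evoked by 300 μM L-glutamate; test compound at 100 nM added by bath, co-applied with agonist. Percent inhibition of the evoked current recorded.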

[3] = biological target: Glutamate NMDA receptor; Grin1/Grin2a (Rattus norvegicus, UniProt P35439+Q00959); experiment: Inhibition of rat recombinant GluN1/2A expressed in Xenopus oocytes assessed as inhibition of glutamate/glycine-evoked channel current at holding potential of -80 mV by two-electrode voltage clamp technique
In short: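 Oocytes were injected with GluN1/N2A cRNA at a 1:10 ratio (25 nL at 0.5 ng/nL), incubated at 17 °C in Barth's medium with gentamicin, and recorded after 2−4 days. Clamp at −80 mV, rt, in frog Ringer's (BaCl₂, pH 7.6). Increasing antagonist was co-applied with 100 μM L-glutamate plus 100 μM glycine. IC50 came from a Hill fit over 3−8 oocytes.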

[4] = biological target: Glutamate receptor 1 (Rattus norvegicus, UniProt P19490); experiment: Inhibition of rat recombinant GluA1 expressed in Xenopus oocytes assessed as inhibition of glutamate-induced channel current at holding potential of -80 mV by two-electrode voltage clamp technique
Sequence of Glutamate receptor 1 (P19490 whole entry, the tested form may be a part): as above
In short: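 GluA1_i cRNA (25 nL at 1 ng/nL) injected into collagenase-treated oocytes, kept at 17 °C in Barth's medium (pH 7.4) with gentamicin, recorded 2−4 days later. Held at −80 mV, rt, superfused with frog Ringer's (BaCl₂, pH 7.6). Antagonist co-applied with 300 μM L-glutamate at rising concentrations. Curves from 3−8 oocytes fitted to a Hill equation for IC50.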

[5] = species on record: Rattus norvegicus; experiment: Selectivity ratio of IC50 for rat recombinant GluN1/2A expressed in Xenopus oocytes to IC50 for rat recombinant GluA1 expressed in Xenopus oocytes

| Compound | inhibition [1] [%] | inhibition [2] [%] | IC50 [3] [nM] | IC50 [4] [nM] | Ratio IC50 [5] |
| --- | --- | --- | --- | --- | --- |
| NCCCNCCCCNCCCNCCCNCCCNC(=O)Cc1c[nH]c2ccccc12 | > 90 | – | – | – | – |
| CN(CCCC[C@H](N)C(=O)NCCCCCNC(=O)[C@H](CC(N)=O)NC(=O)Cc1c[nH]c2cccc(O)c12)CCCNC(=O)[C@@H](N)CCCNC(=N)N | < 20 | > 40 | 1630 | 52 | – |
| NCCCNCCCCNCCCNCCCN(O)CCCNC(=O)Cc1c[nH]c2ccccc12 | > 90 | – | 12 | 11 | – |
| CN(CCCC[C@H](N)C(=O)NCCCCCNC(=O)[C@H](CC(N)=O)NC(=O)Cc1c[nH]c2ccccc12)CCCNC(=O)[C@@H](N)CCCNC(=N)N | < 20 | > 40 | – | – | – |
| NCCCNCCCCNCCCNCCCN(O)CCCNC(=O)Cc1c[nH]c2cccc(O)c12 | > 90 | – | – | – | – |
| N=C(N)NCCC[C@H](N)C(=O)NCCCNCCCC[C@H](N)C(=O)NCCCCCNC(=O)[C@H](CC(N)=O)NC(=O)Cc1c[nH]c2ccccc12 | < 20 | 81 | – | – | – |
| C[N+](C)(CCCC[C@H](N)C(=O)NCCCCCNC(=O)[C@H](CC(N)=O)NC(=O)Cc1c[nH]c2cccc(O)c12)CCCNC(=O)[C@@H](N)CCCNC(=N)N | < 20 | > 40 | 3850 | 123 | – |
| C[N+](C)(CCCC[C@H](N)C(=O)NCCCCCNC(=O)[C@H](CC(N)=O)NC(=O)Cc1c[nH]c2ccccc12)CCCNC(=O)[C@@H](N)CCCNC(=N)N | < 20 | > 40 | – | – | – |
| NCCCNCCCCNCCCNCCCNCCCNC(=O)Cc1ccc(O)cc1O | > 90 | – | – | – | – |
| N=C(N)NCCC[C@H](N)C(=O)NCCCNCCCC[C@H](N)C(=O)NCCCCCNC(=O)[C@H](CC(N)=O)NC(=O)Cc1c[nH]c2cccc(O)c12 | < 20 | 84 | 387 | 15 | 26 |
| NCCCNCCCCNCCCNCCCNCCCNC(=O)Cc1c[nH]c2cccc(O)c12 | > 90 | – | – | – | – |
